Source: paper PMC10784415 (Developmental dynamics : an official publication of the …, 2023)

Legend:
Wistar rats [1] = experiment: MicroCT analysis of dentoalveolar tissues; format: in vivo, rat; conditions: for Rats with aberrant crown and root morphology of mandibular third molars: high dose (1.0 mg/kg) from PND7, PND37
Procedure, shortened: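 Daily oral gavage began at PND7 (vehicle, or test compound at 0.1 or 1.0 mg/kg), and formalin-fixed heads (5 per sex per group) were scanned by microCT at PND14 and PND37. PND37 thresholds were enamel 1500 and dentin/bone 650 mg HA/cm³. Alveolar bone included buccal/lingual, interdental and mesial rise regions. Read-outs were second-molar tissue volumes and densities, first-molar root lengths, and third-molar tissue thickness. Analysis was one-way ANOVA, p<0.05.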

Wistar rats [2] = experiment: MicroCT analysis of craniofacial bones and sutures; format: in vivo, rat
Procedure, shortened: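 Wistar rats received daily oral gavage from PND7 (vehicle acetate buffer pH 4.68/PEG300 50:50, or 0.1 or 1.0 mg/kg) and were examined at PND14 and PND37; 5 per sex per group. MicroCT gave bone volume and mineral density of nasal, premaxilla, maxilla, frontal, parietal and interparietal bones, linear skull measurements from set landmarks, and suture patency on 2D/3D images. Analysis was one-way ANOVA.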

Wistar rats [3] = experiment: Histology and immunohistochemistry of mandibles; format: in vivo, rat
[4] = Body weight at time of sacrifice; format: in vivo, rat; conditions: female rats, high dose, PND37, vs vehicle and low dose; non-significant
Procedure, shortened: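 Male and female Wistar rats received a daily oral gavage of vehicle (acetate buffer pH 4.68:PEG300, 50:50 v/v) or test compound at 0.1 or 1.0 mg/kg, starting on PND7. Rats were euthanized on PND14 or PND37, and body weight was recorded at sacrifice.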

CYP 3A4 = conditions: liver; cited from earlier work
[5] = female rats, high dose, PND37, vs vehicle
[6] = male rats, high dose, PND37, vs vehicle
[7] = female rats, high dose, vs vehicle

SMILES: CCN1CCN(c2ccc(Nc3cc(N(C)C(=O)Nc4c(Cl)c(OC)cc(OC)c4Cl)ncn3)cc2)CC1 [infigratinib, 3-(2,6-Dichloro-3,5-dimethoxy-phenyl)-1-{6-[4-(4-ethyl-piperazin-1-yl)-phenylamino]-pyrimidin-4-yl}-1-methyl-urea]
- Rats with aberrant crown and root morphology of mandibular third molars (Wistar rats [1]; female rats): 100%
- Alveolar bone density (Wistar rats [1]; female rats, high dose, PND14, vs vehicle): decreased alveolar bone density
- Pulp density of mandibular second molars (Wistar rats [1]; female rats, high dose, PND37): significant increase
- Reduction of mandibular first molar dentin volume (Wistar rats [1]; female rats, high dose, PND37, in comparison to the other groups): 12%
- Decrease of first molar lingual root length (Wistar rats [1]; [5]): 9%
- Decrease of first molar mesial root length (Wistar rats [1]; [5]): 8%
- Decrease of mandibular third molar dentin volume (Wistar rats [1]; [5]): 40%
- Decrease of mandibular third molar enamel volume (Wistar rats [1]; [5]): 64%
- Decrease of root dentin volume (Wistar rats [1]; [5]): 21%
- Alterations in dental tissues (Wistar rats [1]; low dose (0.1 mg/kg)): did not detect any alterations
- Rats with aberrant crown and root morphology of mandibular third molars (Wistar rats [1]; male rats): 80%
- Decrease of mandibular third molar dentin volume (Wistar rats [1]; [6]): 28%
- Decrease of mandibular third molar enamel thickness (Wistar rats [1]; [6]): 33%
- Decrease of mandibular third molar enamel volume (Wistar rats [1]; [6]): 61%
- Decrease of root dentin volume (Wistar rats [1]; [6]): 16%
- Dentin mineral density of second molars (Wistar rats [1]; [6]): significantly higher
- Interfrontal suture patency (Wistar rats [2]; female rats, high dose, PND37, vs vehicle and low dose): significantly more patent
- Decrease of parietal bone volume (Wistar rats [2]; female rats, high dose, vs low dose): 15%
- Decrease of frontal bone volume (Wistar rats [2]; [7]): 12%
- Decrease of interparietal bone mineral density (Wistar rats [2]; [7]): 4%
- Decrease of interparietal bone volume (Wistar rats [2]; [7]): 18%
- Decrease of parietal bone volume (Wistar rats [2]; [7]): 18%
- Coronal suture patency (Wistar rats [2]; females and males, low dose and high dose, PND14, vs vehicle): appeared more patent
- Interfrontal suture width (Wistar rats [2]; [6]): significantly more patent
- Rats with root resorption (cathepsin K staining) (Wistar rats [3]; female rats, high dose, PND37 (vehicle 75%)): 25%
- Rats with root resorption (cathepsin K staining) (Wistar rats [3]; female rats, low dose, PND37 (vehicle 75%)): 50%
- Rats with root resorption (cathepsin K staining) (Wistar rats [3]; male rats, low or high dose, PND37 (vehicle 25%)): no male rats in either low or high dose groups exhibited root resorption
- Body weight [4]: trend toward lower body weight
- Metabolism (CYP 3A4): metabolized mainly via CYP 3A4
